Screening results (PubChem BioAssay)
INS-1E GSIS act – GLuc luminescence reporter in INS-1E cells, primary screen for activators of glucose-dependent secretion of insulin; INS-1E GLuc reporter insulin secretion, 2-3 h; activation, % at 16.6 µM; 370,000 tested, 0.61% active;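 active = lowest replicate activation of at least 40%, so every replicate reaches that level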;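 also: 0% = median of neutral control wells and 100% = median of IBMX positive control wells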
Env fusion inh – HIV envelope-mediated fusion inhibition; 360,000 tested, 1.1% active; inhibition, % at 12.3 µM; HeLa-JRFL Env/CEM21 cell fusion, luciferase; AID 651610;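 active = mean replicate inhibition score of at least 50 and every replicate individually at or above 50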;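 also: 0% = plate neutral controls and 100% = maraviroc near 300 nM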
CFTR F508del cor – correctors of CFTR F508del function in bronchial epithelial cells. CFBE cells, YFP halide quenching; stimulated with forskolin plus potentiator P3; % fluorescence drop versus neutral controls. activity (quench increase), % at 7.58 µM. 350,000 tested, 0.36% active. AID 720511;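 active = mean added fluorescence quench of at least 8% versus neutral control, with both replicates also reaching 8%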;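 also: cells transiently co-express mutant CFTR-F508del with the halide-sensitive YFP; corrector assay measuring rescue of mutant channel to the surface after 24 h compound exposure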
Cneo AK release – causes C. neoformans cell lysis | 360,000 tested, 0.2% active | lysis activity, % at 15 µM | adenylate kinase release luminescence, 4 h; normalised: neutral wells 0, clomiphene wells 100;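 active = mean lysis activity across replicates of at least 80%, whatever share of replicates individually reach that level; inactive = mean lysis activity below 80%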
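Schedule: static 4 h at 37 °C with compound, 1 h detection; system: C. neoformans cells; benchmarks: Clomiphene as positive control; buffer or medium: fresh YPD medium; measure: luminescence rise reflecting yeast cell lysis; measured by: luminescent adenylate kinase detection reagent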
miR122 inh – blocks miR-122 activity in Huh7 sensor cells; activation (reporter increase), % at 12.5 µM; Huh7 miR-122 Renilla luciferase sensor, 48 h; neutral wells = 0, positive control = 100; 340,000 tested, 0.3% active;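 active = mean replicate activation score at least 90 and every replicate individually at or above 90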;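 also: higher luciferase means less miR-122 activity so hits act as miR-122 inhibitors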
rRNA inh HTS – selective bacterial rRNA inhibition in E. coli; E. coli WT GFP vs humanized-ribosome RFP mutants, fluorescence, 24 h; stronger effect = lower value; DMSO median 0, no signal -100; 350,000 tested, 1.6% active; GFP signal change (wild-type ribosome), % (test concentration not listed); AID 720706;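 active = significant combined selectivity score with lowered wild-type GFP, culture density cut under 30%, mutant RFP and density less affected; inactive = any of these conditions unmet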
The depositor's hits bear a star; nt = not tested or not shown; [ ] = remark or other dose. Sampled rows, rich in hits. Any-hit rate of the full collection: about 3.1%.

SMILES	INS-1E GSIS act	Env fusion inh	CFTR F508del cor	Cneo AK release	miR122 inh	rRNA inh HTS
COc1ccc2c3c(n(C)c2c1)[C@H](CO)N(Cc1ccc2c(c1)OCO2)CC31CN(C)C1	7.5	nt	nt	nt	nt	1.5
CCCN(C)C[C@@H]1OCCCC[C@H](C)Oc2ccc(NC(=O)Nc3ccc(C(F)(F)F)cc3)cc2C(=O)N([C@@H](C)CO)C[C@@H]1C	3.5	12.6[16.7 µM]	-0.9	-1.2	11.4[16.7 µM]	-2.5
Cc1cc(NC2CCCCC2)nc(NCc2ccccc2)n1	-23.8	53.7*	-22.1	-9.9	nt	-60.5
COc1ccc(-c2ccc([C@H]3[C@@H](CO)N4CCCCN(C(=O)c5ccc(F)cc5)C[C@@H]34)cc2)cc1	-12.5	nt	-3.0	47.9	-6.6[16.7 µM]	-0.3
COc1cc(C(=O)Nc2nnc(S(=O)(=O)N3CCCCCC3)s2)cc(OC)c1OC	-11.6	-13.6	-0.5	0.0	-4.3	-30.6*
CCOC(=O)Cc1csc(NC(=O)c2cc(C)cc(C)c2)n1	-8.2	0.3	3.8	1.3	5.4	-25.2*
Cc1noc(C)c1NC(=O)N(C)C[C@H]1Oc2ccc(NC(=O)Nc3cccc4ccccc34)cc2C(=O)N([C@@H](C)CO)C[C@@H]1C	-0.4	25.3[16.7 µM]	-0.9	-1.2	5.2[16.7 µM]	-0.3
C[C@@H]1CN(C)C(=O)c2ccccc2O[C@H]1CN(C)S(C)(=O)=O	0.3	nt	nt	nt	nt	7.4
Cn1c(SCc2ccccc2)nc(C(F)(F)F)cc1=O	7.6	-9.9	-2.8	nt	nt	-22.9*
C=CCn1c(SCC(=O)c2cccs2)nc2sc(C)c(C)c2c1=O	nt	23.9	nt	2.5	-9.7	nt
CCOC(=O)Nc1cccc(OCC(=O)Nc2ccc3c(c2)CCC3)c1	44.9*	nt	0.2	-1.0	7.0	0.2
C[C@@H]1CCCCO[C@@H](CN(C)C)[C@@H](C)CN([C@H](C)CO)C(=O)c2cc(NC(=O)CCCN(C)C)ccc2O1	45.6	26.8[16.7 µM]	-0.8	nt	4.3[16.7 µM]	2.8
O=C(COc1ccc([N+](=O)[O-])cc1)NNC(=O)Nc1ccc([N+](=O)[O-])cc1	-23.8	nt	0.1	0.1	-3.0	-19.0*
O=C(Nc1ccc(Cl)cc1)N1C[C@H]2[C@@H](c3ccccc31)[C@H](CO)N2C(=O)c1ccccn1	-22.5	nt	0.1	-1.4	11.5[16.7 µM]	-19.2*
COc1ccc(OCC(=O)Nc2ccc(N3CCN(C(=O)c4ccccc4)CC3)c(Cl)c2)cc1	7.4	61.9*	-2.5	75.1	nt	-0.1
COC(=O)[C@@]1(Cc2ccccc2)[C@H]2C(=O)N(C)C(=O)[C@H]2[C@H]2CN=C(SCc3ccccc3)N21	-19.7	-5.1	2.4	-4.3	-3.8	-16.4*
O=Cc1ccc2c(c1)CCN2Cc1ccccc1	12.0	-30.3	0.7	0.5	nt	-18.8*
O=C(N[C@@H]1C=C[C@H](CC(=O)N2CCCCC2)O[C@H]1CO)c1ccc2c(c1)OCO2	5.8	16.6[16.7 µM]	-0.2	-6.3	nt	1.5
CCC(=O)Nc1cccc(NC(=S)NC(=O)c2ccc(C)cc2)c1	-6.7	-36.6	-1.7	nt	3.3	-1.2
Nc1nc(-c2ccccc2)c(-c2ccccc2)s1	nt	nt	nt	-2.0	-1.4	nt
CC(=O)N(C)C[C@@H]1Oc2ccc(NC(=O)NC(C)C)cc2CC(=O)N(C)C[C@H]1C	8.7	nt	nt	nt	nt	2.3
CCS(=O)(=O)Nc1ccc2c(c1)C(=O)N(C)C[C@H](OC)[C@@H](C)CN(Cc1ccccn1)[C@H](C)CO2	6.2	13.0[16.7 µM]	-1.3	2.1	nt	0.7
COc1ccc(CCC(=O)N2CCN(S(=O)(=O)c3ccc(OC(F)(F)F)cc3)CC2)cc1	-24.7	41.8	15.7*	-5.4	nt	-2.6
CCN1CCN(c2cc(C)c3cc(NC(=O)CCC(=O)Nc4ccc(OC)c(OC)c4)ccc3n2)CC1	-18.1	-1.0	4.5	-0.1	nt	10.6
O=C(NC[C@H]1[C@@H](c2ccccc2)[C@@H](CO)N1CC1CCCC1)c1cccnc1	9.2	nt	-0.2	-0.2	0.0[16.7 µM]	-0.6
SMILES	INS-1E GSIS act	Env fusion inh	CFTR F508del cor	Cneo AK release	miR122 inh	rRNA inh HTS
CCOc1ccc(-n2c(-c3ccc(Br)cc3)c[n+]3c2CCCCC3)cc1	-70.7	38.5	0.4	nt	nt	-58.4
C[C@H](CO)N1C[C@H](C)[C@@H](CN(C)S(=O)(=O)c2ccc(Cl)cc2)Oc2ccc(NC(=O)C3CC3)cc2CC1=O	-7.8	nt	-3.0	-1.2	-3.8[16.7 µM]	-4.2
Cc1ccc2[nH]c(C(=O)N/N=C/c3ccccc3C(=O)O)c(-c3ccccc3)c2c1	-7.8	10.0	-0.6	-1.4	-8.0	-0.8
CC1=CC(=O)N(c2cccc(C(F)(F)F)c2)C1c1ccc(Cl)cc1 (centres undefined)	-5.8	65.8*	nt	-1.4	-6.7	nt
O=S(=O)(c1ccccc1F)N1CCCCN2[C@@H](CO)[C@@H](c3ccc(-c4cccnc4)cc3)[C@@H]2C1	-25.9	nt	0.8	0.5	-2.9[16.7 µM]	-12.3
CCc1nc2ccc(C(=O)NCCCN3CCCC3=O)cn2c1N(CCC(C)C)CCN(C)C	48.7*	12.9	2.2	0.4	2.3	0.0
CN(C)c1ccc(CNC(=O)C2(C)Cc3c(-c4ccc5c(c4)OCO5)ccnc3O2)cc1 (centres undefined)	-0.3	-21.0	1.3	-0.2	1.7	-14.9*
Cc1cccc(N2CCN(Cc3cn(C)nc3-c3ccccc3F)CC2)n1	4.2	1.8	9.1*	nt	nt	12.9
O=C(Cc1ccc(Cl)cc1Cl)Nc1ccncc1	-35.5	73.0*	-0.1	2.6	3.6	-24.7*
Cc1ccc(S(=O)(=O)NCc2csc(C)n2)cc1	15.7	-6.5	2.1	3.5	6.1	1.7
COc1cc2cc(CCCOC(=O)c3ccc(F)cc3)oc(=O)c2cc1OC	2.3	29.7	-1.2	2.8	nt	-24.6*
Cc1cc(C)nc(NS(=O)(=O)c2ccc(N/C=C/C(=O)c3ccc(Cl)c(Cl)c3)cc2)n1	63.0*	nt	nt	1.7	14.8	nt
CCCNC(=O)N1CC2(CN(C(=O)c3ccncc3)C2)c2c([nH]c3cc(OC)ccc23)[C@@H]1CO	5.5	nt	-0.5	nt	nt	2.7
C[C@@H]1CC[C@H]2C(=O)N3[C@@H](CC[C@@H](C)[C@@H]3c3ccc(Br)cc3)C(=O)N2[C@H]1c1ccc(Br)cc1	-11.8	77.3*	3.3	29.2	nt	6.8
CO[C@H]1CN(C)C(=O)c2cc(NC(=O)Nc3ccc(Cl)cc3)ccc2OC[C@@H](C)N(C)C[C@@H]1C	-8.6	7.9[16.7 µM]	-4.0	-0.6	nt	-0.9
O=C(O)C(F)=C1c2ccccc2-c2ccccc21	3.3	1.9	-1.8	-1.1	-4.6	-30.0*
NS(=O)(=O)c1ccc(CCNC(=O)COC(=O)Cc2ccc(Cl)cc2)cc1	nt	7.5	nt	0.6	-2.2	4.2
COc1cccc(C(=O)NCCSCc2c(F)cccc2Cl)c1	-2.9	-16.1	-3.3	0.7	-0.8	-37.2
CN(C)C(=O)C[C@H]1CC[C@H]2[C@@H](COc3ccc(NS(=O)(=O)c4cccc(F)c4)cc3C(=O)N2C)O1	-1.7	4.2[16.7 µM]	-1.5	5.1	7.3[16.7 µM]	-2.2
CC1CCN(c2ccccc2NC(=O)c2cc([N+](=O)[O-])ccc2N2CCOCC2)CC1	3.3	60.2*	0.2	2.8	-6.2	-3.0
COc1ccc(CN(C)C[C@@H]2Oc3c(NC(=O)Nc4cccc5ccccc45)cccc3C(=O)N([C@@H](C)CO)C[C@@H]2C)cc1	3.2	nt	-4.4	114.2*	7.5[16.7 µM]	2.5
